Source: ChEMBL document CHEMBL3875170, “2-Methyl-4/5-nitroimidazole derivatives potentiated against sexually transmitted Trichomonas: Design, synthesis, biology and 3D-QSAR study” (Eur J Med Chem, 2016)
Values after ≈ are worked out from the molar mass of the structure shown.

What was measured:
[1] = Cytotoxicity against human HeLa cells after 24 hrs by MTT assay; type: toxicity, cell-based
How it was run: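 HeLa cells seeded at 2 × 10⁴ per well in DMEM with 10% FCS, in triplicate, and held 24 h at 37 °C in 5% CO₂. Exposed to compound dilutions for 24 h; controls received 0.05% DMSO. MTT in PBS pH 7.4 added, formazan dissolved in DMSO, OD540 read. IC50 taken as the concentration killing 50% of cells.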

[2] = Selectivity index, ratio of IC50 for human HeLa cells to MIC for metronidazole resistant Trichomonas vaginalis ATCC 50143; type: toxicity, cell-based; settings: read-out: Selectivity Index
How it was run: (§1)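 SI is HeLa IC50 divided by parasite MIC. HeLa cells seeded at 2 × 10⁴/well in triplicate in DMEM with 10% FCS, 24 h at 37 °C in 5% CO2. Medium then replaced with compound dilutions (0.05% DMSO controls) for 24 h. Viability by MTT read at OD540; IC50 is the concentration killing 50% of cells. MIC from 48 h trypan blue parasite killing in TYM.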

Trichomonas vaginalis [3] = assay: Antiparasitic activity against metronidazole resistant Trichomonas vaginalis ATCC 50143 after 48 hrs by trypan blue exclusion assay; type: functional; settings: ATCC 50143, 48 h
How it was run: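 T. vaginalis trophozoites ([…]), log phase, grown in TYM with 10% FCS, vitamin mix and penicillin/streptomycin at 37 °C. Test agents from DMSO stocks serially diluted in TYM; DMSO/TYM vehicle controls. Anaerobic incubation at 37 °C with microscopic viability checks from 3 to 48 h by trypan blue exclusion. MIC is the lowest concentration killing all cells by 48 h. Repeated three times.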

[4] = Selectivity index, ratio of IC50 for human HeLa cells to MIC for metronidazole sensitive Trichomonas vaginalis ATCC 33592; type: toxicity, cell-based; settings: read-out: Selectivity Index; how it was run: as §1
Trichomonas vaginalis [5] = assay: Potency index, ratio of metronidazole MIC to compound MIC for metronidazole resistant Trichomonas vaginalis ATCC 50143; type: functional
Trichomonas vaginalis [6] = assay: Antiparasitic activity against metronidazole sensitive Trichomonas vaginalis ATCC 33592 after 48 hrs by trypan blue exclusion assay; type: functional; settings: ATCC 33592, 48 h
Trichomonas vaginalis [7] = assay: Potency index, ratio of metronidazole MIC to compound MIC for metronidazole sensitive Trichomonas vaginalis ATCC 33592; type: functional
Trichomonas vaginalis [8] = assay: Antiparasitic activity against Trichomonas vaginalis in po dosed mouse assessed as size of abscess at 50 mg/kg, po administered daily for 5 days measured 5 days post last dose (reference value: 120 mm'2); type: functional
How it was run: (§2)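 Six-week-old mice inoculated subcutaneously in the left hind flank with 50 µL of 2 × 10⁶ saline-washed trophozoites/mL grown in TYM. Abscess confirmed by palpation at day 7 and by fine-needle biopsy. Oral dosing in gum acacia at 50 or 100 mg/kg daily; controls received vehicle. Abscess size measured longitudinally each day and area calculated; n = 3 per group.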

Trichomonas vaginalis [9] = assay: Antiparasitic activity against Trichomonas vaginalis in po dosed mouse assessed as size of abscess at 50 mg/kg, po administered daily for 7 days measured 7 days post last dose (reference value: 113 mm'2); type: functional; how it was run: as §2

For `Cc1nc([N+](=O)[O-])cn1CC(O)CSC(=S)N1CCN(c2ccccc2)CC1` (racemic), the IC50 at 24 h [1] was greater than 5000 µM, the selectivity ratio [2] was greater than 16 and the MIC (Trichomonas vaginalis [3]) was 297 µM (≈ 125 µg/mL). For the same compound, the selectivity ratio [4] was greater than 227, the Ratio (Trichomonas vaginalis [5]) was “<=12.7” and the MIC (Trichomonas vaginalis [6]) was 22.7 µM (≈ 9.56 µg/mL).

For `Cc1ncc([N+](=O)[O-])n1CC(O)CSC(=S)N1CCCC(C)C1` (racemic), the Ratio (Trichomonas vaginalis [7]) was “<=2.4”, the IC50 at 24 h [1] was 609 µM and the selectivity ratio [2] was 8. For the same compound, the MIC (Trichomonas vaginalis [3]) was 69.8 µM (≈ 25 µg/mL), the selectivity ratio [4] was 35 and the Ratio (Trichomonas vaginalis [5]) was 2.5 - 12.6. For the same compound, the MIC (Trichomonas vaginalis [6]) was 17.4 µM (≈ 6.26 µg/mL).

With `Cc1ncc([N+](=O)[O-])n1CC(O)CSC(=S)N1CCN(c2ccccc2F)CC1` (racemic) the Ratio (Trichomonas vaginalis [7]) was “<=2.4”, the IC50 at 24 h [1] was 3240 µM and the selectivity ratio [2] was 56. The MIC (Trichomonas vaginalis [3]) was 56.9 µM (≈ 25 µg/mL), the selectivity ratio [4] was 227 and the Ratio (Trichomonas vaginalis [5]) was “<=12.7”. The MIC (Trichomonas vaginalis [6]) was 14.2 µM (≈ 6.25 µg/mL).

For `Cc1ncc([N+](=O)[O-])n1CC(O)CN1CCN(c2cccc(Cl)c2Cl)CC1` (racemic), the Ratio (Trichomonas vaginalis [7]) was “<=2.4”, the IC50 at 24 h [1] was greater than 5000 µM and the selectivity ratio [2] was greater than 33. For the same compound, the MIC (Trichomonas vaginalis [3]) was 151 µM (≈ 62.5 µg/mL), the selectivity ratio [4] was greater than 265 and the Ratio (Trichomonas vaginalis [5]) was “<=12.7”. The MIC (Trichomonas vaginalis [6]) was 18.9 µM (≈ 7.81 µg/mL).

For `Cc1ncc([N+](=O)[O-])n1CC(O)CSC(=S)N1CCC(C)CC1` (racemic), the Ratio (Trichomonas vaginalis [7]) was “<=2.4”, the IC50 at 24 h [1] was 1820 µM and the selectivity ratio [2] was 26. For the same compound, the MIC (Trichomonas vaginalis [3]) was 69.8 µM (≈ 25 µg/mL), the selectivity ratio [4] was 104 and the Ratio (Trichomonas vaginalis [5]) was 2.5 - 12.6. It also gave an MIC (Trichomonas vaginalis [6]) of 17.4 µM (≈ 6.26 µg/mL).

For `CCOC(=O)N1CCN(C(=S)SCC(O)Cn2c([N+](=O)[O-])cnc2C)CC1` (racemic), the Ratio (Trichomonas vaginalis [7]) was “<=2.4”, the IC50 at 24 h [1] was 1610 µM and the selectivity ratio [2] was 26. For the same compound, the MIC (Trichomonas vaginalis [3]) was 60 µM (≈ 25 µg/mL), the selectivity ratio [4] was 107 and the Ratio (Trichomonas vaginalis [5]) was “<=12.7”. The MIC (Trichomonas vaginalis [6]) was 15 µM (≈ 6.25 µg/mL).

With `Cc1ncc([N+](=O)[O-])n1CC(O)CSC(=S)N1CCN(c2cccc(Cl)c2)CC1` (racemic) the Ratio (Trichomonas vaginalis [7]) was “<=2.4”, the IC50 at 24 h [1] was 1080 µM and the selectivity ratio [2] was 15. For the same compound, the MIC (Trichomonas vaginalis [3]) was 68.7 µM (≈ 31.3 µg/mL), the selectivity ratio [4] was 62 and the Ratio (Trichomonas vaginalis [5]) was “<=12.7”. The MIC (Trichomonas vaginalis [6]) was 17.2 µM (≈ 7.82 µg/mL).

In the case of `Cc1ncc([N+](=O)[O-])n1CC(O)CSC(=S)N1CCN(c2cccc(Cl)c2Cl)CC1` (racemic), the Ratio (Trichomonas vaginalis [7]) is reported as “<=2.4”, the IC50 at 24 h [1] is reported as 1000 µM and the selectivity ratio [2] is reported as 7. For the same compound, the MIC (Trichomonas vaginalis [3]) was 128 µM (≈ 62.7 µg/mL), the selectivity ratio [4] was 62 and the Ratio (Trichomonas vaginalis [5]) was “<=12.7”. It also gave an MIC (Trichomonas vaginalis [6]) of 16 µM (≈ 7.83 µg/mL).

In the case of `Cc1ncc([N+](=O)[O-])n1CC(O)Cn1ccnn1` (racemic), the Ratio (Trichomonas vaginalis [7]) is reported as “<=2.4”, the IC50 at 24 h [1] is reported as greater than 5000 µM and the selectivity ratio [2] is reported as greater than 50. The MIC (Trichomonas vaginalis [3]) was 99.2 µM (≈ 25 µg/mL), the selectivity ratio [4] was greater than 416 and the Ratio (Trichomonas vaginalis [5]) was “<=12.7”. The MIC (Trichomonas vaginalis [6]) was 12.4 µM (≈ 3.12 µg/mL).

In the case of `Cc1ncc([N+](=O)[O-])n1CC(O)Cn1cnc2ccccc21` (racemic), the IC50 at 24 h [1] is reported as 4530 µM, the selectivity ratio [2] is reported as 54 and the MIC (Trichomonas vaginalis [3]) is reported as 83 µM (≈ 25 µg/mL). The selectivity ratio [4] was 181, the Ratio (Trichomonas vaginalis [5]) was “<=12.7” and the MIC (Trichomonas vaginalis [6]) was 25.9 µM (≈ 7.82 µg/mL).

With `Cc1ncc([N+](=O)[O-])n1CC(O)CN1CCOCC1` (racemic) [MORINIDAZOLE] the IC50 at 24 h [1] was greater than 5000 µM, the selectivity ratio [2] was greater than 54 and the MIC (Trichomonas vaginalis [3]) was 92.6 µM (≈ 25 µg/mL). The selectivity ratio [4] was greater than 108, the Ratio (Trichomonas vaginalis [5]) was “<=12.7” and the MIC (Trichomonas vaginalis [6]) was 46.3 µM (≈ 12.5 µg/mL).

In the case of `Cc1ncc([N+](=O)[O-])n1CCO` [METRONIDAZOLE], the IC50 at 24 h [1] is reported as greater than 5000 µM, the Activity (Trichomonas vaginalis [8]) is reported as 1 - 5 mm2 and the selectivity ratio [2] is reported as greater than 13. The MIC (Trichomonas vaginalis [3]) was 365 µM (≈ 62.6 µg/mL), the selectivity ratio [4] was greater than 238 and the MIC (Trichomonas vaginalis [6]) was 21.1 µM (≈ 3.6 µg/mL). For the same compound, the Activity (Trichomonas vaginalis [9]) was 1.57 mm2.
